Measured values pooled from the literature.
Target: Serine/threonine-protein kinase Sgk2 (SGK2, Homo sapiens, UniProt Q9HBY8)
One construct used (Q9HBY8 1-367): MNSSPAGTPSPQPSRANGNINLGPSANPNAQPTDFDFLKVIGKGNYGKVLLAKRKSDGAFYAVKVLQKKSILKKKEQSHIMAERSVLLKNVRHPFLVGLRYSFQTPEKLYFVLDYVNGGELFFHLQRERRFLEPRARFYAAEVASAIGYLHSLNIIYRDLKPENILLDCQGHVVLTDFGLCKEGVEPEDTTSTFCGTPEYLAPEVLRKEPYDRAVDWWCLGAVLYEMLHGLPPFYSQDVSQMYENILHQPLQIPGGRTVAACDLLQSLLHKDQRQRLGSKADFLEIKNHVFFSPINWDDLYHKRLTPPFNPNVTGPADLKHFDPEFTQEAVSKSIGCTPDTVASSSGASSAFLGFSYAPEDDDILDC

SMILES | assay | setting | remaining binding [%]
COCCOc1nc(-c2ccc(Cl)nc2)nc2c1CN(C(=O)c1ncn3ccccc13)CC2 | cell-free assay, competition with immobilised ligand | 0.1 µM | 88
O=C(c1ccc(Nc2ncc(Cl)c(-c3ccc(Cl)s3)n2)cc1)N1CCC(N2CCCC2)CC1 | binding, competition with immobilised ligand | 1 µM | 100
C[C@@H]1CCN(c2nccc(-c3cnn4ncccc34)n2)C1 | binding | 1 µM | 81
Nc1ncc2c(n1)-c1c([nH]c3ccc(C#CC4CC4)cc13)CCCC2 | binding, competition with immobilised ligand | 1 µM | 96
C=CC(=O)N1CCC(C(=O)NCC(=O)N2CCN(c3nc(-c4cnc(N)nc4C(F)F)nc(N4CCOCC4)n3)CC2)CC1 | binding, competition with immobilised ligand | 1 µM | 86
O=C(c1ccc(Nc2nccc(-c3cc4ccccc4s3)n2)cc1)N1CCC(N2CCCC2)CC1 | binding, competition with immobilised ligand | 1 µM | 47
CC(=O)N1CCC(c2ccc(C(=O)NC(=N)N)cc2C(F)(F)F)CC1 | cell-free assay, competition with immobilised ligand | 1 µM | 100
CC1CCCN1c1nccc(-c2cnn3ncccc23)n1 (stereo not drawn) | binding | 1 µM | 94
CCOC(=O)c1cc2cc(-c3cc(C(=O)NCc4ccc(C(=O)O)cc4)nn3C)ccc2[nH]1 | cell-free assay, competition with immobilised ligand | 0.1 µM | 100
O=C(NCCCN1CCOCC1)c1ccc(Nc2nccc(-c3cc4ccccc4s3)n2)cc1 | binding, competition with immobilised ligand | 1 µM | 55
O=C(Nc1c[nH]nc1C(=O)NC1CCNCC1)c1cc(F)cc(F)c1 | binding, competition with immobilised ligand | 1 µM | 93
CN(C)c1ncc(F)c(-c2cnn3ncccc23)n1 | binding | 1 µM | 72
COc1ncc2cc3ccccc3nc2c1C#N | cell-free assay, competition with immobilised ligand | 5 µM | 98
C[C@@H](c1ccc(-n2cnc3c(N)ncnc32)cc1)N1CCc2nn(C)c(Cc3ccccc3)c2C1=O | binding, competition with immobilised ligand | 0.1 µM | 48
O=C(Nc1cccnn1)N1CC(C/C=C/c2cncc(Oc3ccc(C(F)(F)F)cn3)n2)C1 | cell-free assay, competition with immobilised ligand | 1 µM | 74
CN(c1nccc(-c2cnn3ncccc23)n1)C1CC1 | binding | 1 µM | 86
CC1=C(C#N)[C@@H](c2ccc3[nH]nc(C)c3c2)C(C#N)=C(c2ccc(Cl)cc2)N1 | cell-free assay, competition with immobilised ligand | 1 µM | 100
c1cnn2ncc(-c3ccnc(N4CCC45COC5)n3)c2c1 | binding | 1 µM | 65
CCCOc1ccc([C@@H]2[C@@H](C(=O)O)[C@H](c3ccc4c(c3)OCO4)CN2CC(=O)Nc2c(CC)cccc2CC)cc1 | cell-free assay, competition with immobilised ligand | 1 µM | 69
F[C@@H]1CCN(c2nccc(-c3cnn4ncccc34)n2)C1 | binding | 1 µM | 92
COc1cnc(Nc2cccc(S(N)(=O)=O)c2)nc1N1CCN(c2ccccc2)C(=O)C1 | binding, competition with immobilised ligand | 1 µM | 83
